Experimental data from ChEMBL document CHEMBL2424641, “Synthesis and evaluation of novel radioligands for positron emission tomography imaging of the orexin-2 receptor” (J Med Chem, 2013).
The source made the active and inactive calls. No cut-off for these calls is given here.

How the values were obtained:
[1] = biological target: T1, Orexin receptor type 2 (Rattus norvegicus) (UniProt P56719); experiment: Binding affinity to OX2 receptor in coronal rat neocortex layer 6 at 2 nM by autoradiography; conditions: tested as the 11C-labelled form
T1 sequence (whole entry): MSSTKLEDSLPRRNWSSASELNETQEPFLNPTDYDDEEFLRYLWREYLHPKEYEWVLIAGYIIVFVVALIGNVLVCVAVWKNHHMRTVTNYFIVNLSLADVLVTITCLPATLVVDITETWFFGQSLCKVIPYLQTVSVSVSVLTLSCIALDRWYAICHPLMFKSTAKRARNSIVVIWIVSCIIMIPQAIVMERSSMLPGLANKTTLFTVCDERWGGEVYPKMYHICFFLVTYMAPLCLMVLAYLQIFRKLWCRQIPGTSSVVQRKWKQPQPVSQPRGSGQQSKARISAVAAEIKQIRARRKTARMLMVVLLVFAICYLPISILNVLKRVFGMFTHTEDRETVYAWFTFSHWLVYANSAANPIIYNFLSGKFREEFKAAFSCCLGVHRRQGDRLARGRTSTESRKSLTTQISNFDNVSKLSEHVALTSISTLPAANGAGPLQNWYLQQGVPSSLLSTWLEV
In short: (§1)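 Rat brain sections (20 μm) preincubated 20 min at rt in 25 mM HEPES pH 7.4 with 5 mM MgCl2 and 1 mM CaCl2, then incubated 60 min at rt with 11C radioligand; nonspecific binding with 10 μM unlabeled compound. Sections washed three times in cold water, dried, exposed to imaging plate 1 h alongside calibrated radioactive standards.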

[2] = biological target: T1, Orexin receptor type 2 (Rattus norvegicus); experiment: Binding affinity to OX2 receptor in coronal rat hypothalamus at 2 nM by autoradiography; conditions: tested as the 11C-labelled form; in short: as §1
[3] = biological target: T2, Orexin/Hypocretin receptor type 1 (Homo sapiens, UniProt O43613); experiment: Displacement of [125I]-orexin-A from human OX1 receptor expressed in CHO cells after 30 mins by liquid scintillation counting analysis; assay type: cell-based
T2 sequence (O43613 whole entry): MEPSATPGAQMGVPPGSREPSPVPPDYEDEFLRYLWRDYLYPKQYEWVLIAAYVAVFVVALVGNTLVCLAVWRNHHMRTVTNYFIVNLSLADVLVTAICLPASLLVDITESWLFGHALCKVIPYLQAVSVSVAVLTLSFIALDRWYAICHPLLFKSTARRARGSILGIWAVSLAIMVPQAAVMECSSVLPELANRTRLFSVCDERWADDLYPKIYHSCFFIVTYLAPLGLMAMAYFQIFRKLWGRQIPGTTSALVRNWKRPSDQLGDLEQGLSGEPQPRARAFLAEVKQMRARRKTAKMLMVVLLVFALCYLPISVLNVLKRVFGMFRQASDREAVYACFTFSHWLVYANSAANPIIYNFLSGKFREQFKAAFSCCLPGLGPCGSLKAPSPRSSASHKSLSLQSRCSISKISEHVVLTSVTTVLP
In short: (§2)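 CHO membranes expressing human OX1R or OX2R (5 μg protein) incubated 30 min at rt with compound and [125I]-orexin A (2 nM stock) in HEPES buffer pH 7.5 with MgCl2, CaCl2, BSA. Nonspecific binding with 10 μM orexin A. Wells washed with HEPES/525 mM NaCl and DPM counted. % inhibition from test, control and nonspecific counts; mean of three wells.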

[4] = Ratio of flux ratio in pig LLC cells expressing MDR1 to flux ratio on pig LLC-PK1 cells; assay type: ADME, cell-based, Sus scrofa
In short: (§3)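 LLC-PK1 and LLC-MDR1 monolayers, 5 days post-seeding, preincubated 2 h at 37 °C in HBSS/10 mM HEPES. Compound added apically or basally, 2 h at 37 °C; opposite side assayed by LC-MS. Papp = Q/t/C0/A; FR = Papp(b→a)/Papp(a→b); corrected FR = FR(LLC-MDR1)/FR(LLC-PK1).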

[5] = Flux ratio of permeability from apical to basolateral to basolateral to apical side in pig LLC cells expressing MDR1 after 2 hrs; assay type: ADME, cell-based, Sus scrofa; in short: as §3
LLC-PK1 = experiment: Flux ratio of permeability from apical to basolateral to basolateral to apical side in pig LLC-PK1 cells after 2 hrs; assay type: ADME, cell-based, Sus scrofa; conditions: llc-pk1, 2 h; in short: as §3
[6] = Octanol-phosphate buffer partition coefficient, log D of the compound at pH 7.4 by Shake flask method; assay type: physicochemical
In short: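 [11C]-labelled compound (about 200 000 cpm) in n-octanol and 0.1 M PBS pH 7.4, vortexed 3 min at rt and centrifuged; weighed aliquots of each phase γ-counted, with the organic layer repartitioned until stable. log D = log(cpm/g octanol ÷ cpm/g PBS); triplicate.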

Orexin receptor type 2 = biological target: T3, Orexin receptor type 2 (Homo sapiens, UniProt O43614); experiment: Displacement of [125I]-orexin-A from human OX2 receptor expressed in CHO cells after 30 mins by liquid scintillation counting analysis; assay type: cell-based; in short: as §2
T3 sequence (O43614 whole entry): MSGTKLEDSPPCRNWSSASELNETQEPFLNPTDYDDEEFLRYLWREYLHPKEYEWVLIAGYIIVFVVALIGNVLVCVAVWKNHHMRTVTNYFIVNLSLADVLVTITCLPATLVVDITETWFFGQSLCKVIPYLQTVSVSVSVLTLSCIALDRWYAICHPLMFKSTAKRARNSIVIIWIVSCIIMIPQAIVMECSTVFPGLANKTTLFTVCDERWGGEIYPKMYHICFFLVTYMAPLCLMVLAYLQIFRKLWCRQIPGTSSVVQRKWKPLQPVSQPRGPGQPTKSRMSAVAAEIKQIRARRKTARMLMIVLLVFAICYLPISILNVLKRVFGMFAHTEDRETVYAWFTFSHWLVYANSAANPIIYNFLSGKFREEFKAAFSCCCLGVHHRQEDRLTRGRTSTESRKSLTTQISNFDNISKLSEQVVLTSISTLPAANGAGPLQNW

[7] = biological target: T1, Orexin receptor type 2 (Rattus norvegicus); experiment: Binding affinity to OX2 receptor in coronal rat brain neocortex layer 6 at 2.5 nM by autoradiography; assay type: tissue-based; conditions: tested as the 11C-labelled form; in short: as §1
[8] = Drug uptake in P-gp-knockout rat neocortex at 78.7 to 189.8 MBq, iv after 90 mins by PET analysis; assay type: ADME, organism-based; conditions: in vivo, 1.5 h
In short: (§4)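 Male Mdr1a-knockout rats (410−500 g) under 1.5% isoflurane at 37 °C; [11C] tracer 78.7−189.8 MBq by tail vein. 90 min list-mode microPET scan with filtered back-projection; ROIs drawn on MRI template; decay-corrected %ID/mL, n = 3. Blocking: unlabeled compound 10 mg/kg po in 5% DMSO/10% cremophor in 10 mM HCl, given 1 h before tracer.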

Hippocampus = experiment: Drug uptake in P-gp-knockout rat hippocampus at 78.7 to 189.8 MBq, iv after 90 mins by PET analysis; assay type: ADME, organism-based; conditions: in vivo, 1.5 h; in short: as §4
Cerebellum = experiment: Drug uptake in P-gp-knockout rat cerebellum at 78.7 to 189.8 MBq, iv after 90 mins by PET analysis in presence of 10 mg/kg, po unlabeled compound; assay type: ADME, organism-based; parameters: dose 10 mg/kg, route oral; conditions: in vivo, 1.5 h; in short: as §4
Thalamus = experiment: Drug uptake in P-gp-knockout rat thalamus at 78.7 to 189.8 MBq, iv after 90 mins by PET analysis; assay type: ADME, organism-based; conditions: in vivo, 1.5 h; in short: as §4

SMILES	Activity [1]	Activity [2]	Ki [3] [nM]	Ratio [4]	Ratio [5]	Ratio (LLC-PK1)	logD [6]	Ki (Orexin receptor type 2) [nM]	Activity [7]	Drug uptake [8]	Drug uptake (Hippocampus)	Drug uptake (Cerebellum)	Drug uptake (Thalamus)
COc1cc(NC(=O)[C@@H]2C[C@@]2(COc2cnc(C)nc2C)c2cccc(F)c2)ncc1F	Active	Active	3	2.06	2.45	1.19	2.93	2	Active	–	–	–	–
Cc1ncc(OC[C@@]2(c3cccc(F)c3)C[C@H]2C(=O)Nc2ccc(C#N)cn2)c(C)n1	–	–	32	1.76	1.92	1.09	–	5	–	–	–	–	–
Cc1ncc(OC[C@@]2(c3cccc(F)c3)C[C@H]2C(=O)Nc2ccc(F)c(O[11CH3])n2)c(C)n1	–	–	–	–	–	–	3.6	–	–	–	–	–	–
COc1ccc([C@]2(COc3cnc(C)nc3C)C[C@H]2C(=O)Nc2ccc(F)cn2)cc1F	–	–	30	1.55	1.24	0.8	3.32	7	–	–	–	–	–
Cc1ncc(OC[C@@]2(c3cccc(F)c3)C[C@H]2C(=O)Nc2cc(O[11CH3])c(F)cn2)c(C)n1	–	–	–	–	–	–	2.93	–	–	Active	Active	Not Active	Active
